Results as given in article PMC8897208 (Acta Pharmaceutica Sinica. B, 2021).

Assays:
[1] = target: T1, SIRT6 (Homo sapiens, UniProt Q8N6T7); assay: FDL assay of SIRT6 deacetylation on H3K9Ac peptide; type: biochemical
Procedure, shortened: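 Recombinant SIRT6 was expressed in E. coli BL21 in LB with 100 μg/mL ampicillin at 37 °C. Expression was induced with 0.5 mmol/L IPTG at OD600 0.8, then grown 18 h at 16 °C and purified by an earlier method.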

[2] = target: T1, SIRT6; assay: HPLC assay of SIRT6 deacetylation on H3K9Ac; type: biochemical; conditions: 50 μmol/L JYQ-42, H3K9Ac peptide
[3] = target: T1, SIRT6; assay: Competition assay between SIRT6 substrates and JYQ-42; type: biochemical; conditions: FDL competition assay
[4] = test system: SIRT6 mutants (Y5A, T57A, P62A, D63A, P67A, H68A, V70A, P80A, K81A, Y257A); assay: FDL assay on SIRT6 Pocket Z mutants; type: biochemical, human
Procedure, shortened: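 SIRT6 point mutants were made by site-directed mutagenesis. Each plasmid was expressed separately in E. coli BL21 (LB, 100 μg/mL ampicillin, 37 °C), induced with 0.5 mmol/L IPTG at OD600 0.8 for 18 h at 16 °C, and purified as for wild type.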

[5] = target: T2, HDAC8 (Homo sapiens, UniProt Q9BY41); assay: HDACs selectivity assay; type: biochemical
T2 sequence (Q9BY41 1-377): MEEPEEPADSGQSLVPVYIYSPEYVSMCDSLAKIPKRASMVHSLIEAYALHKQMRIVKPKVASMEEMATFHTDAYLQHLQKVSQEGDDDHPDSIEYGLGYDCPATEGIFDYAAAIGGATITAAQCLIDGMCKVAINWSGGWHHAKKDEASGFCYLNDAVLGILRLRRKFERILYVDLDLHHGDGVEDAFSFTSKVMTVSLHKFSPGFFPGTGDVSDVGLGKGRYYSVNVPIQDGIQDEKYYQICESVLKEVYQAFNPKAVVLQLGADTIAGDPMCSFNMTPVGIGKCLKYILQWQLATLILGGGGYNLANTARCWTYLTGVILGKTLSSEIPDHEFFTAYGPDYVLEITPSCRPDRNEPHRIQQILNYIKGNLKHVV
Procedure, shortened: (§1)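 Enzyme selectivity panel was run by an outside contract lab to its standard assay protocols. IC50 values came from dose–response fitting of the data points. Each experiment was done independently at least three times.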

[6] = target: HDAC9 (Homo sapiens, UniProt Q9UKV0); assay: HDACs selectivity assay; type: biochemical
Sequence of HDAC9 (Q9UKV0 whole entry): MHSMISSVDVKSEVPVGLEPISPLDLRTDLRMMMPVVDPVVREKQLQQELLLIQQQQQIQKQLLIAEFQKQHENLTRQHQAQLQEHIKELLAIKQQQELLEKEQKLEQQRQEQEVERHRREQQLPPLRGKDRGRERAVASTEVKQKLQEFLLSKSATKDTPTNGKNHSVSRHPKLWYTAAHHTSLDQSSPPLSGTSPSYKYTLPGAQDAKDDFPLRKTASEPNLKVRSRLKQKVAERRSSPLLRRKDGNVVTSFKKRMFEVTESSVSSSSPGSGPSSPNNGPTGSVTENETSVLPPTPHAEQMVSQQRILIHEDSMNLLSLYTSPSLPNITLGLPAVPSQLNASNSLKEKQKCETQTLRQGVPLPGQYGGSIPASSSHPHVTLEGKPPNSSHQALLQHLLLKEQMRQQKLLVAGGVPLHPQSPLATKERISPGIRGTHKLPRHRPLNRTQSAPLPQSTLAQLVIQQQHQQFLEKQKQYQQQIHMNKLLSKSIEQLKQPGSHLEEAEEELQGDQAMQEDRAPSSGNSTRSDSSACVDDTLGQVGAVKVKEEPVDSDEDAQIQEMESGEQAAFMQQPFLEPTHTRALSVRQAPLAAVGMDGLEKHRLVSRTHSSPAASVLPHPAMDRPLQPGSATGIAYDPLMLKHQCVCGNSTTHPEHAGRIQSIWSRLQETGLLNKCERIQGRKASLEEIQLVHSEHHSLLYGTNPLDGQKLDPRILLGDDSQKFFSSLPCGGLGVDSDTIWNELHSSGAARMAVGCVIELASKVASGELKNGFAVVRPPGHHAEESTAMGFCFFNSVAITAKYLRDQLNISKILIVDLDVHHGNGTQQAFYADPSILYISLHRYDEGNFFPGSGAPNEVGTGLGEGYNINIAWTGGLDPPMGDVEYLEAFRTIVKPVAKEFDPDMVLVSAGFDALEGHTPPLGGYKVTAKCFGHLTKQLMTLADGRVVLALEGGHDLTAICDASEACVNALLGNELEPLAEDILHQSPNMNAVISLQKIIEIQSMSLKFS
Procedure, shortened: as §1

[7] = target: T3, SIRT2 (Homo sapiens, UniProt Q8IXJ6); assay: HDACs selectivity assay; type: biochemical
T3 sequence (Q8IXJ6 1-389): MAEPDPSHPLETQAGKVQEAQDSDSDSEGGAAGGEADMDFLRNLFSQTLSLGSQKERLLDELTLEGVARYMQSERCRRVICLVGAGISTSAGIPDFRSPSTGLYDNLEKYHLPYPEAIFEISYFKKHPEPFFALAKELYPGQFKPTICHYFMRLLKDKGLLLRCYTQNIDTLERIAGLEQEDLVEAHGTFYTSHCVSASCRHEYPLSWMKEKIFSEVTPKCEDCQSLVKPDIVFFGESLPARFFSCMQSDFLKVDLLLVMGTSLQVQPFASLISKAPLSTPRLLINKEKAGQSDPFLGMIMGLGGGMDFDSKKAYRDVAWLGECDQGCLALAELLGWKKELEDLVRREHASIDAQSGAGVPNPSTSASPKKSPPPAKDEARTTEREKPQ

[8] = target: T4, full-length SIRT7 (Homo sapiens, UniProt Q9NRC8); assay: Selectivity FDL deacetylation assay; type: biochemical
T4 sequence (Q9NRC8 1-400): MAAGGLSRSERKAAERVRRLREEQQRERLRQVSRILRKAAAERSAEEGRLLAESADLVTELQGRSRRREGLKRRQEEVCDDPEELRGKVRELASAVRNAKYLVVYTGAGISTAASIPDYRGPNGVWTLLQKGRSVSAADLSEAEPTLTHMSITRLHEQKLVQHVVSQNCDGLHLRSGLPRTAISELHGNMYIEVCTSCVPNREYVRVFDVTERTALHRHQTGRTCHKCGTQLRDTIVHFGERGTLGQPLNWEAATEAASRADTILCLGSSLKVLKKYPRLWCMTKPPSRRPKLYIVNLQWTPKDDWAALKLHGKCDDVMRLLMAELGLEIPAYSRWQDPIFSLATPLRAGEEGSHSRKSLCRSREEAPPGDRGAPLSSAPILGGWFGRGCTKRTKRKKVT

[9] = test system: MiaPaCa-2 cells; assay: Western blot of SIRT6 substrates H3K9Ac, H3K18Ac, H3K56Ac; type: cell-based; conditions: MiaPaCa-2, different concentrations of JYQ-42, Western blot
Procedure, shortened: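 BXPC-3 cells were grown in RPMI1640 and MiaPaCa-2 cells in DMEM, each with 10% FBS and penicillin/streptomycin, at 37 °C under 5% CO2. Both lines were STR-verified. Cells took test compound at 0, 10, 20 or 40 μmol/L for 24 or 48 h and were lysed in 1× SDS loading buffer. Proteins were separated on 12% SDS-PAGE and transferred to PVDF. Blocking used Tris-NaCl pH 7.5 with Tween-20 and 5% milk. Detection was chemiluminescent (HRP), with β-actin as loading control.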

[10] = test system: BXPC-3 cells; assay: Proliferation assay; type: cell-based; conditions: BXPC-3, up to 20 μmol/L, 48 h, CCK-8
[11] = test system: BXPC-3 cells; assay: Migration assay by wound healing; type: cell-based; conditions: for relative migration rate (wound healing): control ~0.60
[12] = test system: BXPC-3 cells; assay: Q-PCR for SIRT6, IL6, IL8 and TNF-α mRNA; type: cell-based; conditions: BXPC-3, 10, 20, 40 μmol/L, 24 h, qPCR
[13] = test system: BXPC-3 cells; assay: ELISA for IL6, IL8 and TNF-α secretion; type: cell-based; conditions: BXPC-3, 30 ng/mL PMA, 10, 20, 40 μmol/L, 24 h

T1 sequence (Q8N6T7 whole entry): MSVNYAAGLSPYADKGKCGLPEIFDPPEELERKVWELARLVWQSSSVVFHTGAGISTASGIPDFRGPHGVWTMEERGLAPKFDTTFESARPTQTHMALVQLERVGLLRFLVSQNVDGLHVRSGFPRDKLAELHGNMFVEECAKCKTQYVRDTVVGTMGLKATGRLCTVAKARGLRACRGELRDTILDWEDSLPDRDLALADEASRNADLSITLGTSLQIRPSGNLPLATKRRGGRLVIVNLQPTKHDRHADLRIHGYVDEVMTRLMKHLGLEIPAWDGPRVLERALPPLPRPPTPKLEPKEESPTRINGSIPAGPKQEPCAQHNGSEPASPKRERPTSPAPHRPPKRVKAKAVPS

Nc1nonc1-n1cc(C(=O)N/N=C/c2cc(Cl)cc(C(F)(F)F)c2)nn1 [JYQ-42]
inhibition ratio at 50 μmol/L on H3K9Ac [1]: 90.7%
amount of H3K9-free lysine peptides by HPLC [2]: decreased prominently
effect of increasing NAD^+ or Ac-RHKK-Ac-AMC on the inhibition [3]: did not interfere with the inhibition
IC50 values on SIRT6 mutants ([4]; Y5A, T57A, P62A, D63A, P67A, H68A, V70A, P80A, K81A, Y257A versus wild type): increased
inhibition of SIRT6 deacetylation, T57A and H68A mutants ([4]; mutations T57A and H68A): completely disrupted JYQ-42 inhibition
IC50 [5]: > 100 µM
IC50 [6]: > 100 µM
IC50 [7]: 87.2 ± 1.1 µM
inhibition ratio at 50 μmol/L (SIRT2) ([7]; 50 μmol/L): 38.6%
SIRT2 IC50 relative to that of SIRT6 ([7]; IC50 SIRT2 / IC50 SIRT6): approximately 37 fold
Effect ([7]; SIRT2): Inhibition
IC50 [8]: > 100 µM
levels of H3K9Ac, H3K18Ac and H3K56Ac [9]: increased the levels of H3K9Ac, H3K18Ac and H3K56Ac in a dose-dependent manner
cell growth [10]: no significant impact on cell growth
relative migration rate (wound healing) ([11]; BXPC-3, 10 μmol/L JYQ-42, 24 h): ~ 0.3
relative migration rate (wound healing) ([11]; BXPC-3, 20 μmol/L JYQ-42, 24 h): ~ 0.24
relative migration rate (wound healing) ([11]; BXPC-3, 40 μmol/L JYQ-42, 24 h): ~ 0.10
migration with ADPr co-treatment (wound healing) ([11]; BXPC-3, 40 μmol/L JYQ-42 in the presence of 0.5 mmol/L ADPr): no influence on the migration
mRNA level of SIRT6 [12]: not significantly changed
secretion levels of IL6, IL8 and TNF-α [13]: blocked the secretion levels
